Test results: ChEMBL document CHEMBL4219134, “Xanthone derivatives as phosphoglycerate mutase 1 inhibitors: Design, synthesis, and biological evaluation” (Bioorg Med Chem, 2018)

Key:
Homo sapiens [1] = species: Homo sapiens; experiment: Inhibition of enolase (unknown origin) at 5 uM using 2-PG relative to control
How it was run: (§1)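 PGAM1 omitted to test the downstream coupling enzymes. Compound (0.5 mM stock) preincubated 2 min at room temperature in 50 mM Tris pH 8.0. OD340 decrease read; inhibition ratio at 5 µM.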

Homo sapiens [2] = species: Homo sapiens; experiment: Inhibition of pyruvate kinase (unknown origin) at 5 uM using 2-PG relative to control; how it was run: as §1
[3] = biological target: L-lactate dehydrogenase (Homo sapiens) (UniProt V9HWB9); experiment: Inhibition of LDH (unknown origin) at 5 uM using 2-PG relative to control; how it was run: as §1
MCF7 = experiment: Antiproliferative activity against human MCF7 cells after 72 hrs by MTT assay; format: functional, cell-based; conditions: MCF7, 72 h
How it was run: (§2)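 MTT assay: 2 × 10^3 cells per well, cultured 24 h at 37 °C. Compound then added for 72 h at 37 °C, followed by 0.5 mg mL-1 MTT for 4 h. Formazan dissolved in DMSO and absorbance read at 570 nm. IC50 from triplicate experiments, mean ± sd.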

PANC-1 [4] = experiment: Antiproliferative activity against human PANC1 cells after 72 hrs by MTT assay; format: functional, cell-based; conditions: PANC-1, 72 h; how it was run: as §2
NCI-H1299 [5] = experiment: Antiproliferative activity in human H1299 cells; format: functional, cell-based
Homo sapiens [6] = species: Homo sapiens; experiment: Inhibition of enolase (unknown origin) at 0.625 uM using 2-PG relative to control
How it was run: (§3)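 Counter-screen of the coupled downstream enzymes without PGAM1. Compound was preincubated 2 min at room temperature in 50 mM Tris pH 8.0. The reaction was started with 2PG (200 mM stock), and the NADH oxidation decrease was read at 340 nm.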

[7] = biological target: L-lactate dehydrogenase (Homo sapiens) (UniProt V9HWB9); experiment: Inhibition of LDH (unknown origin) at 0.625 uM using 2-PG relative to control; how it was run: as §3
Homo sapiens [8] = species: Homo sapiens; experiment: Inhibition of pyruvate kinase (unknown origin) at 0.625 uM using 2-PG relative to control; how it was run: as §3
NCI-H1299 [9] = experiment: Antiproliferative activity in human NCI-H1299 cells after 72 hrs; format: functional, cell-based; conditions: NCI-H1299, 72 h
How it was run: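 MTT assay: 2 × 10^3 cells per well were seeded and cultured 24 h at 37 °C. Inhibitor was added and cells were incubated 72 h at 37 °C. MTT was then added at 0.5 mg/mL for 4 h at 37 °C, followed by DMSO solubilisation and absorbance reading at 570 nm. IC50 is reported as mean ± sd of triplicates.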

[10] = biological target: T1, Phosphoglycerate mutase 1 (Homo sapiens, UniProt P18669); experiment: Inhibition of recombinant human His-tagged PGAM1 expressed in Escherichia coli BL21 competent cells by multiple enzymes coupled assay measuring NADH oxidation at 340 nm
[11] = biological target: T1, Phosphoglycerate mutase 1; experiment: Inhibition of recombinant PGAM1 (unknown origin) using 3-PG as substrate preincubated for 2 mins followed by substrate addition
How it was run: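 Recombinant PGAM1 plus compound (DMSO) in 50 mM Tris pH 8.0, preincubated 2 min at room temperature. Started with 3PG (200 mM stock); NADH oxidation read as OD340 decrease. IC50 from triplicates, mean ± sd.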

NCI-H1299 [12] = experiment: Antiproliferative activity against human H1299 cells after 72 hrs by MTT assay; format: functional, cell-based; conditions: NCI-H1299, 72 h; how it was run: as §2
PANC-1 [13] = experiment: Antiproliferative activity against PGAM1 knockdown human PANC1 cells after 72 hrs by MTT assay; format: functional, cell-based; conditions: PANC-1, 72 h; how it was run: as §2
PANC-1 [14] = experiment: Antiproliferative activity against PGAM1 overexpessed human PANC1 cells after 72 hrs by MTT assay; format: functional, cell-based; conditions: PANC-1, 72 h; how it was run: as §2

T1 sequence (P18669 whole entry): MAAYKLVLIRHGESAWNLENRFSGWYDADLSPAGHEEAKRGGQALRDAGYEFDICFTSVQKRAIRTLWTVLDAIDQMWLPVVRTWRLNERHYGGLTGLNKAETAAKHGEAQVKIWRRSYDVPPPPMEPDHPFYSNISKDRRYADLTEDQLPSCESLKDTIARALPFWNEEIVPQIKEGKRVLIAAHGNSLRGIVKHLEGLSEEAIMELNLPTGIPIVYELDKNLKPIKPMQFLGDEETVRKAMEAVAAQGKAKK

SMILES	inhibition (Homo sapiens [1])	inhibition (Homo sapiens [2])	inhibition [3]	IC50 (MCF7)	IC50 (PANC-1 [4])	IC50 (NCI-H1299 [5])	inhibition (Homo sapiens [6])	inhibition [7]	inhibition (Homo sapiens [8])	IC50 (NCI-H1299 [9])	IC50 [10]	IC50 [11]	IC50 (NCI-H1299 [12])	IC50 (PANC-1 [13])	IC50 (PANC-1 [14])
O=C1c2ccccc2C(=O)c2c1cc(S(=O)(=O)Nc1ccc(C(F)(F)F)cc1)c(O)c2O	38%	38%	38%	> 40 µM	32 µM	25.6 to 26 µM									
O=C(O[C@@H]1Cc2c(O)cc(O)cc2O[C@@H]1c1cc(O)c(O)c(O)c1)c1cc(O)c(O)c(O)c1 [EPIGALOCATECHIN GALLATE]							63%	63%	63%	> 80 µM	0.49 µM				
O=c1c2c(O)cccc2oc2cc(NS(=O)(=O)c3cc(C(F)(F)F)ccc3C(F)(F)F)c(O)c(O)c12	2%	2%	2%	15.8 µM	10.5 µM							6.3 µM	16.8 µM	42.8 µM	25 µM
